Experimental data reported in article PMC7497186 (The Journal of Pharmacy and Pharmacology, 2020).
Where two headings read alike, the source gives them in different places.

Columns and labels:
[1] = tested on: nitric oxide (NO) released from SW480 cells; experiment: Nitric oxide inhibition, GREISS assay, LPS-induced SW480 cells; assay type: cell-based, human; conditions: for inhibition at 10 µM: SW480, read-out: % inhibition of NO released; for % inhibition of NO released: 10 µM, mean ± SEM, n = 3
Method in brief: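 SW480 cells stimulated with 1 µg/ml S. typhimurium LPS plus IFN-γ for 48 h at 37°C, 5% CO2. Fresh supernatant mixed with an equal volume of sulphanilamide for 10 min at RT in the dark, then NED added for 20 min. Absorbance read at 540 nm; nitrite quantified against a 0–100 NO2 standard curve. Mean ± SEM, n = 3.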

THP-1 macrophages = experiment: Cytotoxicity, acid phosphatase assay, THP-1 macrophages; assay type: cell-based, human; conditions: 10, 30 and 50 µM, 24 h
Method in brief: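 THP-1 monocytes seeded at 4 × 10^4 per well, PMA-differentiated for 48 h, then rested for 3 days. Macrophages exposed to test compound for 24 h and washed with PBS. p-Nitrophenyl phosphate substrate (sodium acetate, 0.1% Triton X-100, pH 5.5) added for 1 h at 37°C in the dark. Stopped with NaOH; read at 405 nm. Mean ± SEM, n = 4.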

SW480 cells = experiment: Cytotoxicity, acid phosphatase assay, SW480 cells; assay type: cell-based, human; conditions: 10, 30 and 50 µM, 24 h
Method in brief: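 SW480 cells seeded at 4 × 10^4 per well 24 h before compound exposure, then exposed to test compound for 24 h. Wells washed with PBS. Acid phosphatase substrate (p-nitrophenyl phosphate in sodium acetate, 0.1% Triton X-100, pH 5.5) added for 1 h at 37°C, 5% CO2, in the dark. Stopped with NaOH; absorbance read at 405 nm. Mean ± SEM, n = 4.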

human recombinant 5-LOX = biological target: T1, human recombinant 5-LOX (Homo sapiens, UniProt P09917); experiment: 5-LOX inhibition, UV-Vis spectrophotometric assay; assay type: biochemical; conditions: for inhibition at 10 µM: read-out: % inhibition of 5-LOX
T1 sequence (P09917 1-674): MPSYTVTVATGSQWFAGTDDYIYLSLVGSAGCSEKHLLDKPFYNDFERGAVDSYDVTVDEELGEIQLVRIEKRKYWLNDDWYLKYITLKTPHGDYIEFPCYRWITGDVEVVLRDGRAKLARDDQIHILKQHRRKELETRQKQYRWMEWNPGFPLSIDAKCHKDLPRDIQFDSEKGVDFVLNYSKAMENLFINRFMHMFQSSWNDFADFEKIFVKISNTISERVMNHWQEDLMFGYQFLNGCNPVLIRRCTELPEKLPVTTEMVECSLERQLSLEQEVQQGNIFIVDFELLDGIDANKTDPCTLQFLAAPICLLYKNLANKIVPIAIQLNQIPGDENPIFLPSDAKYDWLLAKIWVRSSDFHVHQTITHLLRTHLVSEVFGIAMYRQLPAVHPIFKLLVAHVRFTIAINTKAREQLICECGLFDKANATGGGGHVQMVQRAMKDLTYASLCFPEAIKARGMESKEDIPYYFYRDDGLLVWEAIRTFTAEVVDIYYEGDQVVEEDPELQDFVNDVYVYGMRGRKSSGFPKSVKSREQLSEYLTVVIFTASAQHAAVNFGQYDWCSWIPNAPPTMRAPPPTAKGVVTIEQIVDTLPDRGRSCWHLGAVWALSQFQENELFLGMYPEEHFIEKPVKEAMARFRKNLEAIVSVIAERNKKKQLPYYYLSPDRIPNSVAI
Method in brief: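 Human recombinant 5-LOX (0.5 unit/ml final) pre-incubated 5 min at RT in the dark with test compound, CaCl2 (0.4 mm final), L-α-phosphatidylcholine type II-S (24 µg/ml final) and ATP (0.2 mm final). Reaction started with arachidonic acid (50 µm final) in quartz microcuvettes. 5-HpETE conjugated diene formation followed as absorbance increase at 234 nm (ε = 25 000 M−1 cm−1).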

[2] = tested on: IL-6 in THP-1 macrophages; experiment: Cytokine profiling THP-1 macrophages: IL-6; assay type: cell-based, human; conditions: for level of IL-6: 24 h, CTRL 1 1.666 ± 0.256; for inhibition at 10 µM: Homo sapiens, THP-1, read-out: IL-6 inhibition over CTRL 1
[3] = tested on: IL-8 from LPS-induced SW480 cells; experiment: IL-8 from LPS-induced SW480 cells; assay type: cell-based, human; conditions: for level of IL-8: 10 µM, LPS-induced SW480 cells, CTRL 1 3.324 ± 0.076; for inhibition at 10 µM: Homo sapiens, SW480, read-out: % inhibition of IL-8 over CTRL 1
[4] = tested on: TNF-α in THP-1 macrophages; experiment: Cytokine profiling THP-1 macrophages: TNF-α; assay type: cell-based, human; conditions: for level of TNF-α: CTRL 1 22.305 ± 2.753; for inhibition at 10 µM: Homo sapiens, THP-1, read-out: % inhibition of TNF-α
DSS colitis mice = conditions: cited from earlier work
IL-10−/− colitis mice = conditions: IL-10 -/- murine model of colitis; cited from earlier work
[5] = tested on: IL-1β in THP-1 macrophages; experiment: Cytokine profiling THP-1 macrophages: IL-1β; assay type: cell-based, human; conditions: 10 µM, LPS-stimulated THP-1 macrophages; CTRL 1 0.329 ± 0.042
[6] = tested on: nitric oxide (NO) released from SW480 cells; conditions: read-out: IC50 NO inhibition, reported value; literature value; cited from earlier work
[7] = Homo sapiens, SW480, read-out: IC50 NO inhibition
[8] = 10 µM, LPS-stimulated THP-1 macrophages

Compound	IC50 [1, 7] [µM]	inhibition at 10 µM (human recombinant 5-LOX) [%]	% inhibition of NO released ([1]; LPS-induced SW480 cells)	level of IL-8 [3] [pg/µg ml]	inhibition at 10 µM [3] [%]	level of IL-6 [2, 8] [pg/µg ml]	level of TNF-α [4, 8] [pg/µg ml]	other results
C[C@]12CCC(=O)C=C1CC[C@@H]1[C@@H]2[C@@H](O)C[C@@]2(C)[C@H]1CC[C@]2(O)C(=O)CO [hydrocortisone, reference compound]	48.7	–	–	–	–	–	–	inhibition at 10 µM ([1]; Homo sapiens): 43.5 ± 12.3%
O=C(O)c1ccc(CC2(C3=Cc4ccccc4C3)Cc3ccccc3C2)cc1 [compound 7, 4-((1',3'-dihydro-1H,2'H-[2,2'-biinden]-2'-yl)methyl)benzoic acid]	–	39.7 ± 4.95	inhibited NO production	2.676 ± 0.142	19.5	–	–	cytotoxicity in THP-1 macrophages (THP-1 macrophages): no cytotoxicity effects; cytotoxicity in SW480 cells (SW480 cells): no cytotoxicity effects; IL-6 inhibition over CTRL 1 [2, 8]: less potent but statistically significant
O=C1c2ccccc2C[C@@]1(Cc1ccccc1)C1=Cc2ccccc2C1 [compound 9, (S)-2-benzyl-2,3-dihydro-1H,1'H-[2,2'-biinden]-1-one]	20.5 ± 2.89	–	inhibited NO production	–	–	–	–	–
CC(c1cc2ccccc2s1)N(O)C(N)=O (stereo not drawn) [zileuton, reference compound]	–	45.2 ± 5.36	–	–	–	–	–	–
O[C@@H]1c2ccccc2C[C@@]1(Cc1ccccc1)C1=Cc2ccccc2C1 [compound 8, (1S,2S)-2-benzyl-2,3-dihydro-1H,1'H-[2,2'-biinden]-1-ol]	–	–	–	2.288 ± 0.059	31.2	0.075 ± 0.019	14.193 ± 1.685	inhibition at 10 µM [2]: 95.5%; inhibition at 10 µM [4]: 33%
O=C(O)c1ccc(C[C@@]2(C3=Cc4ccccc4C3)Cc3ccccc3C2=O)cc1 [compound 6, (S)-4-((1'-oxo-1',3'-dihydro-1H,2'H-[2,2'-biinden]-2'-yl)methyl)benzoic acid]	–	–	inhibited NO production	–	–	–	–	–
O=C(O)c1ccc(C[C@@]2(C3=Cc4ccccc4C3)Cc3ccccc3[C@H]2O)cc1 [compound 2, 4-(((1'S,2'S)-1'-hydroxy-1',3'-dihydro-1H,2'H-[2,2'-biinden]-2'-yl)methyl)benzoic acid]	19.7 ± 7.88	45.3 ± 5.28	–	2.529 ± 0.058	23.9	0.132 ± 0.038	11.613 ± 0.162	cytotoxicity in THP-1 macrophages (THP-1 macrophages): no cytotoxicity effects; cytotoxicity in SW480 cells (SW480 cells): no cytotoxicity effects; inhibition at 10 µM ([1]; Homo sapiens): 56.5 ± 3.09%; inhibition at 10 µM [2]: 92.1%; inhibition at 10 µM [4]: 45.2%; colon cytokine levels of TNFα, IL-6 and IL1b (DSS colitis mice; DSS colitis mice): reduced; DAI (DSS colitis mice; acute 5% DSS murine model of colitis): reduced; MPO activity, a measure of inflammatory cell infiltration (DSS colitis mice; murine model of colitis, model not given): significantly reduced; DAI (IL-10−/− colitis mice): reduced
CC(Cc1ccc(O)c(O)c1)C(C)Cc1ccc(O)c(O)c1 (stereo not drawn) [NDGA, nordihydroguaiaretic acid, reference compound]	–	–	–	–	–	–	–	% inhibition of 5-LOX (human recombinant 5-LOX; screened at 10 µM, mean ± SEM, n = 3): 51.92 ± 1.01%
Infliximab: positive control; anti-TNF-α therapy for IBD treatment	–	–	–	–	–	0.924 ± 0.180	0.002 ± 0	level of IL-1β [5]: 0.329 ± 0.059 pg/µg ml; % inhibition of TNF-α [4, 8]: 99.98%
COc1c(O)cc2oc3cc(O)c(CC=C(C)C)c(O)c3c(=O)c2c1CC=C(C)C [α-mangostin, reference compound]	–	–	61.63 ± 7.50%	–	–	–	–	IC50 ([1]; read-out: IC50 NO inhibition, LPS-induced SW480 cells): 8.87 ± 1.18 µM; IC50 [6]: 12.2 µM
